Experimental data published in ChEMBL document CHEMBL3244407, “Synthesis of spiro[tetralin-2,2'-pyrrolidine] and spiro[indan-2,2'-pyrrolidine] derivatives as potential analgesics” (J Med Chem, 1978).
Activity calls are given as the source filed them. No cut-off for these calls is given here.

test system: Mus musculus; assay: Antidepressant activity in mouse assessed as reversal of reserpine-induced hypothermia measured as cumulative temperature rise at 30 mg/kg administered 17 hrs post reserpine-challenge; type: functional; conditions: not given
Procedure, shortened: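 Groups of six mice pretreated with reserpine 2 mg/kg sc; compound given 17 h later. Gastric temperature read just before dosing (t0) and at 2, 4 and 6 h. Cumulative rise T = (t2 + t4 + t6) − 3t0, averaged per group, in °C.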

Structure (SMILES)	T
Br.CN1CCCC12CCc1cc(O)ccc1C2 (stereo not given)	0.7 °C
Br.Oc1ccc2c(c1)CCC1(CCCN1)C2 (stereo not given)	0.7 °C
CN1CC[C@]23c4c5ccc(O)c4O[C@H]2[C@@H](O)C=C[C@H]3[C@H]1C5.Cl [MORPHINE HYDROCHLORIDE]	0.3 °C
Br.COc1ccc2c(c1)CCC1(CCCN1C)C2 (stereo not given)	1.2 °C
CN1CCCC12CCc1ccccc1C2.Cl (stereo not given)	2.7 °C
COc1ccc2c(c1)CCC1(CCCN1)C2.Cl (stereo not given)	0.2 °C
CN1CCCC12Cc1ccccc1C2.Cl	5.1 °C
Cl.c1ccc2c(c1)CCC1(CCCN1)C2 (stereo not given)	4.5 °C
CN(C)CCCN1c2ccccc2CCc2ccccc21 [IMIPRAMINE]	8 °C
Cl.c1ccc2c(c1)CC1(CCCN1)C2	5.1 °C

organism: Mus musculus; assay: animal or person; type: functional; conditions: route oral

Structure (SMILES)	inhibition in vivo at 10 mg/kg
CN1CC[C@]23c4c5ccc(O)c4O[C@H]2[C@@H](O)C=C[C@H]3[C@H]1C5.Cl [MORPHINE HYDROCHLORIDE]	100%
CN1CCCC12CCc1ccccc1C2.Cl (stereo not given)	100%
Cl.c1ccc2c(c1)CCC1(CCCN1)C2 (stereo not given)	100%
Cl.c1ccc2c(c1)CC1(CCCN1)C2	50%

organism: Mus musculus; assay: Effect on CNS activity in mouse by maximal metrazole shock test; type: functional, organism-based; conditions: Central nervous system

Structure (SMILES)	Activity
Br.CN1CCCC12CCc1cc(O)ccc1C2 (stereo not given)	inactive
Br.Oc1ccc2c(c1)CCC1(CCCN1)C2 (stereo not given)	inactive
Br.COc1ccc2c(c1)CCC1(CCCN1C)C2 (stereo not given)	inactive
CN1CCCC12CCc1ccccc1C2.Cl (stereo not given)	inactive
COc1ccc2c(c1)CCC1(CCCN1)C2.Cl (stereo not given)	inactive
CN1CCCC12Cc1ccccc1C2.Cl	inactive
Cl.c1ccc2c(c1)CCC1(CCCN1)C2 (stereo not given)	inactive
Cl.c1ccc2c(c1)CC1(CCCN1)C2	inactive

organism: Mus musculus; assay: Effect on CNS activity in mouse by maximal electroshock test; type: functional, organism-based; conditions: Central nervous system

Structure (SMILES)	Activity
Br.CN1CCCC12CCc1cc(O)ccc1C2 (stereo not given)	inactive
Br.Oc1ccc2c(c1)CCC1(CCCN1)C2 (stereo not given)	inactive
Br.COc1ccc2c(c1)CCC1(CCCN1C)C2 (stereo not given)	inactive
CN1CCCC12CCc1ccccc1C2.Cl (stereo not given)	inactive
COc1ccc2c(c1)CCC1(CCCN1)C2.Cl (stereo not given)	inactive
CN1CCCC12Cc1ccccc1C2.Cl	inactive
Cl.c1ccc2c(c1)CCC1(CCCN1)C2 (stereo not given)	inactive
Cl.c1ccc2c(c1)CC1(CCCN1)C2	inactive

test system: Mus musculus; assay: Analgesic activity in mouse assessed as inhibition of acetic acid-induced writhing response at 30 mg/kg, po administered 30 mins prior to acetic acid-challenge relative to control; type: functional; conditions: not given
Procedure, shortened: (§1)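 Mice in groups, dosed orally with vehicle or compound; 30 min later given dilute acetic acid ip (0.4 mL, 0.25%). Total squirming movements counted.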

Structure (SMILES)	inhibition in vivo at 30 mg/kg
Br.CN1CCCC12CCc1cc(O)ccc1C2 (stereo not given)	75%
Br.Oc1ccc2c(c1)CCC1(CCCN1)C2 (stereo not given)	0%
Br.COc1ccc2c(c1)CCC1(CCCN1C)C2 (stereo not given)	75%
COc1ccc2c(c1)CCC1(CCCN1)C2.Cl (stereo not given)	50%
CN(C)CCCN1c2ccccc2CCc2ccccc21 [IMIPRAMINE]	50%

test system: Mus musculus; assay: Analgesic activity in mouse assessed as inhibition of acetic acid-induced writhing response at 100 mg/kg, po administered 30 mins prior to acetic acid-challenge relative to control; type: functional; conditions: not given; procedure, shortened: as §1

Structure (SMILES)	inhibition in vivo at 100 mg/kg
CN1CCCC12Cc1ccccc1C2.Cl	50%

organism: Mus musculus; assay: Neurotoxicity in mouse by stationary rod test; type: toxicity, organism-based; conditions: in vivo

Structure (SMILES)	Activity
Br.CN1CCCC12CCc1cc(O)ccc1C2 (stereo not given)	Non-toxic
Br.Oc1ccc2c(c1)CCC1(CCCN1)C2 (stereo not given)	Non-toxic
Br.COc1ccc2c(c1)CCC1(CCCN1C)C2 (stereo not given)	Non-toxic
CN1CCCC12CCc1ccccc1C2.Cl (stereo not given)	Non-toxic
COc1ccc2c(c1)CCC1(CCCN1)C2.Cl (stereo not given)	Non-toxic
CN1CCCC12Cc1ccccc1C2.Cl	Non-toxic
Cl.c1ccc2c(c1)CCC1(CCCN1)C2 (stereo not given)	Non-toxic
Cl.c1ccc2c(c1)CC1(CCCN1)C2	Non-toxic

organism: Mus musculus; assay: Effect on locomotor activity in mouse; type: functional, organism-based; conditions: not given

Structure (SMILES)	Activity
Br.CN1CCCC12CCc1cc(O)ccc1C2 (stereo not given)	inactive
Br.Oc1ccc2c(c1)CCC1(CCCN1)C2 (stereo not given)	inactive
Br.COc1ccc2c(c1)CCC1(CCCN1C)C2 (stereo not given)	inactive
CN1CCCC12CCc1ccccc1C2.Cl (stereo not given)	inactive
COc1ccc2c(c1)CCC1(CCCN1)C2.Cl (stereo not given)	inactive
CN1CCCC12Cc1ccccc1C2.Cl	inactive
Cl.c1ccc2c(c1)CCC1(CCCN1)C2 (stereo not given)	inactive
Cl.c1ccc2c(c1)CC1(CCCN1)C2	inactive

organism: Mus musculus; assay: Analgesic activity in mouse by hot-plate test; type: functional; conditions: not given

Structure (SMILES)	ED50
CN1CCCC12CCc1ccccc1C2.Cl (stereo not given)	7.4 mg/kg
Cl.c1ccc2c(c1)CCC1(CCCN1)C2 (stereo not given)	7.1 mg/kg
Cl.c1ccc2c(c1)CC1(CCCN1)C2	> 30 mg/kg
